VIM-2 inhibitor: VIM-2 metallo-beta-lactamase inhibitors, primary screen, biochemical, epi-absorbance readout, Pseudomonas aeruginosa enzyme. purified VIM-2, nitrocefin hydrolysis, epi-absorbance fluorescence. inhibition, % at 5.6 µM. 290,000 tested, 0.89% active;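 active = inhibition above the mean of all tested compounds plus 3 SD, cutoff set per screening run, cut at about 7.5% in these data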;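 note: red hydrolysis product quenches plate fluorescence so inhibitors raise well fluorescence; 0% = enzyme with DMSO and 100% = DMSO without enzyme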
IMP-1 inh-1: IMP-1 metallo-beta-lactamase inhibitors, primary screen, biochemical, epi-absorbance readout, Pseudomonas aeruginosa enzyme; metallo-beta-lactamase IMP-1 (Pseudomonas aeruginosa); inhibition, % at 5.6 µM; purified IMP-1, nitrocefin hydrolysis, epi-absorbance fluorescence; 290,000 tested, 0.45% active;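 active = inhibition above the mean plus 3 SD of all compounds in the same screening run, cut at about 4.5% in these data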;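 note: 0% = IMP-1 with DMSO and 100% = DMSO wells lacking enzyme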
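Material – recombinant IMP-1 enzyme, purified · Amount – IMP-1 0.2 nM before substrate addition · Medium – HEPES buffer pH 7.1 with ZnSO4 and Brij 35 · Timing – 25 °C, 15 min preincubation, 25 min reaction · Measured by – plate fluorescence quenching by hydrolysis product, ex 480/em 530 nm · Read-out – percent enzyme inhibition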
NS3 helicase inh: inhibitors of HCV NS3 helicase, primary screen, biochemical, Cy5 molecular beacon fluorescence | NS3 helicase DNA unwinding | 290,000 tested, 0.56% active | Hepatitis C virus NS3 helicase | inhibition, % at 10.9 µM;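 active = inhibition above the mean of all tested compounds plus 3 SD, set per campaign, cut at about 35% in these data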;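 note: 0% = DMSO wells and 100% = thioflavine S control wells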
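System: HCV NS3 helicase fragment; control set: DMSO and thioflavine S; technique: Cy5 fluorescence at 0 and 60 min, beacon hairpin quenching; reagent: beacon DNA duplex substrate plus ATP; replicates: singlicate; schedule: 1 h reaction at 25 °C, ATP-initiated; medium: MOPS buffer pH 6.5 with MgCl2, DTT, Tween20, BSA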
DNA FID counter: compounds displacing fluorescent DNA intercalator, primary screen, artefact control for HCV NS3 helicase inhibitor project, biochemical, FID fluorescence; DNA fluorescent intercalator displacement; inhibition, % at 7.9 µM; 290,000 tested, 0.17% active; AID 1845, 2009; in the data active = inhibition above about 37%;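 note: 0% = vehicle and 100% = reference compound; higher means more ethidium bromide displaced from hairpin DNA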
IMP-1 inh-2: IMP-1 metallo-beta-lactamase inhibitors, confirmation, selectivity assay for selective VIM-2 inhibitor project, biochemical, epi-absorbance readout, triplicate; shares compounds with VIM-2 inhibitor; inhibition, % at 5.6 µM; AID 1856, 2009; purified IMP-1, nitrocefin hydrolysis, epi-absorbance fluorescence; 1,300 tested, under 10 active; call rule not given here;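 note: 0% = enzyme with vehicle and 100% = vehicle without enzyme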
VIM-2 FRET inh: VIM-2 inhibitors in FRET format, confirmation, artefact control for selective VIM-2 inhibitor project, biochemical, epi-absorbance artifact exclusion; purified VIM-2, CCF2 FRET substrate hydrolysis; shares compounds with VIM-2 inhibitor; inhibition, % at 5.6 µM; 1,300 tested, 23% active; AID 1857, 2009;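 active = inhibition above the mean of all tested compounds plus 3 SD, cut at about 19% in these data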;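 note: 0% = VIM-2 plus DMSO and 100% = no enzyme wells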
TEM-1 inh: TEM-1 serine beta-lactamase inhibitors, counter-screen for VIM-2 inhibitor project, biochemical, epi-absorbance, HTS | shares compounds with VIM-2 inhibitor | Purified TEM-1, nitrocefin hydrolysis, epi-absorbance fluorescence | inhibition, % at 5.6 µM | 1,300 tested, 3% active | AID 1866, 2009;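 active = inhibition above that campaign's mean inhibition plus 3 SD, cut at about 0.46% in these data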;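 note: 0% = TEM-1 with DMSO and 100% = TEM-1 with 100 µM potassium clavulanate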
Target sequence (P62593 whole entry, looked up): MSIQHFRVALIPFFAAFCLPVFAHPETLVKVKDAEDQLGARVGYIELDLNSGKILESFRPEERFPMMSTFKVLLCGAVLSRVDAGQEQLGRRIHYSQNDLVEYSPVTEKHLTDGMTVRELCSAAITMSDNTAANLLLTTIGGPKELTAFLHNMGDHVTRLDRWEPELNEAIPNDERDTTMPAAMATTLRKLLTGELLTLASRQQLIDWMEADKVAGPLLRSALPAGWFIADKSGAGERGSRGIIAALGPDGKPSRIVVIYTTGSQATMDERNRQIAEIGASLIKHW
VIM-2 inh conf: VIM-2 metallo-beta-lactamase inhibitors, confirmation, biochemical, epi-absorbance, hits shared with IMP-1 screen; shares compounds with VIM-2 inhibitor; purified VIM-2, nitrocefin hydrolysis; AID 2187, 2009; 1,300 tested, 96% active; inhibition, % at 5.6 µM;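 active = inhibition of the VIM-2 beta-lactamase enzyme above about 11% from the earlier first-round screen, limit read from the data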;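 note: 0% = VIM-2 with DMSO and 100% = buffer wells without enzyme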
* hit, by the source's call. Compounds with a hit are over-represented: about 1.9% of the library has one in this group of screens.

`COc1ccc(-c2nc3ccccc3c(=O)[nH]2)cc1` gave VIM-2 inhibitor -1, IMP-1 inh-1 -3, NS3 helicase inh -4 and DNA FID counter -7.
`O=C1NC(=Nc2ccc3ccccc3c2)S/C1=C/c1ccco1` gave VIM-2 inhibitor -2, IMP-1 inh-1 -1, NS3 helicase inh 28 and DNA FID counter -6.
CCOc1ccc(CCNC(=O)c2ccc(=O)[nH]c2)cc1OCC was read as VIM-2 inhibitor 27*, IMP-1 inh-1 -2, NS3 helicase inh 15, DNA FID counter -11, IMP-1 inh-2 -2, VIM-2 FRET inh -4, TEM-1 inh -1 and VIM-2 inh conf 2.
C[n+]1cccc(/C=N/Nc2nc(Cl)c(C#N)c(Cl)c2Cl)c1 was read as VIM-2 inhibitor 41*, IMP-1 inh-1 -3, NS3 helicase inh -1, DNA FID counter 11, IMP-1 inh-2 -3, VIM-2 FRET inh 32*, TEM-1 inh -6 and VIM-2 inh conf 57*.
CCOC(=O)c1sc(-c2cccc(C(F)(F)F)c2)nc1O was read as VIM-2 inhibitor -2, IMP-1 inh-1 2, NS3 helicase inh 36 and DNA FID counter -9.
CC(=O)Nc1c(-c2ccc(Cl)cc2)c(=O)c2ccccc2n1C was read as VIM-2 inhibitor -1, IMP-1 inh-1 -2, NS3 helicase inh 4 and DNA FID counter -1.
`CCn1c2ccccc2c2nnc(SCCN3CCOCC3)nc21` gave VIM-2 inhibitor 3, IMP-1 inh-1 0, NS3 helicase inh 20 and DNA FID counter -10.
For COc1ccc(OC)c(Nc2cc(C)nc3nc(C)nn23)c1 the results were VIM-2 inhibitor 15*, IMP-1 inh-1 -4, NS3 helicase inh -2, DNA FID counter -6, IMP-1 inh-2 -3, VIM-2 FRET inh -2, TEM-1 inh -4 and VIM-2 inh conf 30*.
Screening O=[N+]([O-])c1cc(CN2CCOCC2)c2cccnc2c1O returned VIM-2 inhibitor 46*, IMP-1 inh-1 -2, NS3 helicase inh 1, DNA FID counter -10, IMP-1 inh-2 -4, VIM-2 FRET inh 4, TEM-1 inh -7 and VIM-2 inh conf 49*.
Screening CC(C)c1ccc(/C=c2\sc3nc(-c4ccncc4)nn3c2=O)cc1 returned VIM-2 inhibitor -1, IMP-1 inh-1 -4, NS3 helicase inh 35 and DNA FID counter -42.
Screening CCc1cc(=O)oc2c3c(cc(OCC(=O)NCCCn4ccnc4)c12)OC(C)(C)CC3 returned VIM-2 inhibitor 46*, IMP-1 inh-1 -4, NS3 helicase inh 5, DNA FID counter 8, IMP-1 inh-2 -3, VIM-2 FRET inh -10, TEM-1 inh -2 and VIM-2 inh conf 55*.
Cc1c(OCC(=O)NCc2cccnc2)ccc2c3c(c(=O)oc12)CCCC3 was read as VIM-2 inhibitor 17*, IMP-1 inh-1 -3, NS3 helicase inh -3, DNA FID counter -40, IMP-1 inh-2 -3, VIM-2 FRET inh -5, TEM-1 inh -16 and VIM-2 inh conf 26*.
`O=c1[nH]c(SCc2n[nH]c(=S)n2-c2ccccc2)nc2sc3c(c12)CCC3` gave VIM-2 inhibitor 21*, IMP-1 inh-1 -2, NS3 helicase inh 7, DNA FID counter -26, IMP-1 inh-2 -3, VIM-2 FRET inh 45*, TEM-1 inh -9 and VIM-2 inh conf 29*.

From PubChem
